The record followed here is ChEMBL document CHEMBL1152160, “Synthesis and bioevaluation of hybrid 4-aminoquinoline triazines as a new class of antimalarial agents” (Bioorg Med Chem Lett, 2008).

One series relates to Plasmodium falciparum. The series can be described thus: Antimalarial activity after 72hrs against chloroquine-sensitive Plasmodium falciparum 3D7 infected erythrocytes. The series is classed as functional, organism-based. The note with it: 3D7, 72 h. The method, boiled down: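 Serial dilutions in screening medium, seven concentrations (top 500 ng/mL, or 100 ng/mL for some compounds), duplicate wells. Added 2.5% haematocrit erythrocytes at 0.5% parasitaemia. Uninfected erythrocytes without drug as negative control, CQ as positive control. After 72 h, SYBR Green I in lysis buffer (20 mM tris pH 7.5, 5 mM EDTA, saponin, Triton X-100), 1 h room temperature, fluorescence read.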

Series [1] is described as follows: Selectivity index, ratio of IC50 for african green monkey (Cercopithecus aethiops) Vero cells to IC50 for chloroquine-sensitive Plasmodium falciparum 3D7. Particulars: read-out: Ratio IC50. The series is classed as toxicity, cell-based. The method, boiled down:
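Vero cells at 1 × 10⁴ cells/well were exposed to varying compound concentrations, highest 100 µg/mL, for 72 h. Viability was measured by MTT. Cytotoxic IC50 was taken from non-linear regression of dose–response curves and divided by the 3D7 IC50 to give the index.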

Series [2] concerns Plasmodium yoelii. The experiment in a line: Antimalarial activity as reduced parasitaemia after 4 days against Plasmodium yoelii N67 infected Swiss mice (Mus musculus) at 50 mg/kg/day intraperitoneal dose. The series is classed as functional, N-67. Further details: scale not given: the % may be the effect or the level left. An outline of the steps: (§1)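 Swiss mice (22 ± 2 g), groups of five, inoculated day 0 with P. yoelii N-67-parasitized RBC. Dosed 50 mg/kg/day i.p. once daily, days 0–3, as aqueous suspension with a few drops of Tween 80 in 0.2 mL. Parasitaemia read from thin blood smears on days 4–6. Group mean gave % suppression versus untreated controls. CQ-treated mice as reference.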

The subject of series [3] is Plasmodium yoelii. The series can be described thus: Antimalarial activity as reduced parasitaemia after 6 days against Plasmodium yoelii N67 infected Swiss mice (Mus musculus) at 50 mg/kg/day intraperitoneal dose. Further details: scale not given: the % may be the effect or the level left. It counts as functional, N-67. An outline of the steps:
as §1

The next series concerns Mus musculus. The experiment in a line: Toxicity to Plasmodium yoelii N-67 infected Swiss mice (Mus musculus) assessed as survival at 50 mg/kg/day, intraperitoneally after 28 days. Particulars: in vivo, ip, 672 h. It counts as organism-based. Further details: route intraperitoneal. The method, boiled down:
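Swiss mice were infected on day 0 with parasitized RBC of CQ-resistant P. yoelii N-67. Groups of five were dosed intraperitoneally at 50 mg/kg/day, once daily on days 0–3. Compounds were given as aqueous suspensions with a few drops of Tween 80. Survival was followed for 28 days. CQ-treated mice served as reference controls.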

Values after ≈ are worked out from the molar mass of the structure shown.

As for `Cc1ccccc1Nc1nc(NC2CCCCC2)nc(N2CCN(CCNc3ccnc4cc(Cl)ccc34)CC2)n1`, the half-maximal inhibitory concentration (IC50) with Plasmodium falciparum was 0.194 µg/mL (≈ 0.34 µM). Besides, the selectivity ratio in series [1] came out at 29.
As to `Fc1ccc(Nc2nc(NC3CCCCC3)nc(N3CCN(CCNc4ccnc5cc(Cl)ccc45)CC3)n2)cc1`, the Activity in the series with Plasmodium yoelii [2] is 74.81%; with Plasmodium yoelii [3], 71.75%. In the series on Plasmodium falciparum, this molecule came in with an IC50 of 0.00783 µg/mL (≈ 0.0136 µM). Also, the selectivity ratio in series [1] was 262.
On to `Fc1ccccc1Nc1nc(N2CCCCC2)nc(N2CCN(CCNc3ccnc4cc(Cl)ccc34)CC2)n1`, for which, in the series with Plasmodium falciparum, half-maximal inhibition (IC50) required 0.159 µg/mL (≈ 0.283 µM). Moreover, in series [1], the selectivity ratio came out at 14.9.
In the case of `Clc1ccc2c(NCCN3CCN(c4nc(Nc5ccccc5)nc(N5CCCCC5)n4)CC3)ccnc2c1`, the Activity in the series on Plasmodium yoelii [2] came out at 66.67%; in the series with Plasmodium yoelii [3], 55.36%. For the same molecule, the 50% inhibitory concentration (IC50) in the series on Plasmodium falciparum was determined as 0.0178 µg/mL (≈ 0.0328 µM). Besides, the selectivity ratio in series [1] worked out at 117.
Take `Cc1ccc(Nc2nc(NC3CCCCC3)nc(N3CCN(CCNc4ccnc5cc(Cl)ccc45)CC3)n2)cc1`: in the series on Plasmodium falciparum, the IC50 is 0.256 µg/mL (≈ 0.447 µM). Besides, the selectivity ratio in series [1] was 115.
As for `Clc1ccc2c(NCCN3CCN(c4nc(Nc5ccccc5)nc(NC5CCCCC5)n4)CC3)ccnc2c1`, the Activity with Plasmodium yoelii [2] was 86.43%; with Plasmodium yoelii [3] it was 78.73%. Further, in the series with Plasmodium falciparum, the IC50 is 0.0162 µg/mL (≈ 0.0291 µM). Also, in series [1], the selectivity ratio came to 154.
Turning to `Clc1ccc2c(NCCN3CCN(c4nc(NC5CCCCC5)nc(N5CCCCC5)n4)CC3)ccnc2c1`, the Activity was 99.9% in the series on Plasmodium yoelii [2], 99.11% in the series on Plasmodium yoelii [3] and “Toxic” with Mus musculus. The molecule also displayed an IC50 in the series on Plasmodium falciparum of 0.00443 µg/mL (≈ 0.00805 µM). In addition, the selectivity ratio in series [1] came to 481.
In turn, `Cc1ccc(Nc2nc(Nc3ccc(C)cc3)nc(N3CCN(CCNc4ccnc5cc(Cl)ccc45)CC3)n2)cc1` displayed an IC50 in the series on Plasmodium falciparum of 0.0383 µg/mL (≈ 0.0659 µM). In addition, the selectivity ratio in series [1] was found to be 155.
The corresponding values for `Clc1ccc2c(NCCN3CCN(c4nc(Nc5ccccc5)nc(N5CCOCC5)n4)CC3)ccnc2c1` are 0.0213 µg/mL (≈ 0.039 µM) and 470.
In turn, `Cc1ccc(Nc2nc(N3CCN(CCNc4ccnc5cc(Cl)ccc45)CC3)nc(N3CCN(c4ccccc4)CC3)n2)cc1` gave an IC50 in the series with Plasmodium falciparum of 0.0646 µg/mL (≈ 0.102 µM). Besides, in series [1], the selectivity ratio is 52.2.
The corresponding values for `Cc1ccccc1Nc1nc(N2CCOCC2)nc(N2CCN(CCNc3ccnc4cc(Cl)ccc34)CC2)n1` are 0.0192 µg/mL (≈ 0.0342 µM) and 377.
In the series with Plasmodium falciparum, `Cc1ccc(Nc2nc(N3CCOCC3)nc(N3CCN(CCNc4ccnc5cc(Cl)ccc45)CC3)n2)cc1` returned an IC50 of 0.0435 µg/mL (≈ 0.0776 µM). Besides, the selectivity ratio in series [1] is 512.
`Fc1ccc(Nc2nc(N3CCCCC3)nc(N3CCN(CCNc4ccnc5cc(Cl)ccc45)CC3)n2)cc1`: the Activity in the series on Plasmodium yoelii [2] is recorded as 99.9%; with Plasmodium yoelii [3], 96.51%. In the series on Plasmodium falciparum, this molecule gave an IC50 of 0.00715 µg/mL (≈ 0.0127 µM). Also, the selectivity ratio in series [1] is 329.
On to `Cc1ccccc1Nc1nc(Nc2ccccc2C)nc(N2CCN(CCNc3ccnc4cc(Cl)ccc34)CC2)n1`, for which the IC50 in the series with Plasmodium falciparum turned out to be 0.186 µg/mL (≈ 0.32 µM). The selectivity ratio in series [1] is 75.3.
Consider `CCN1CCN(c2nc(Nc3ccccc3)nc(N3CCN(CCNc4ccnc5cc(Cl)ccc45)CC3)n2)CC1`, for which the IC50 in the series with Plasmodium falciparum was 0.038 µg/mL (≈ 0.0663 µM). Further, the selectivity ratio in series [1] amounted to 41.8.
With `CCN1CCN(c2nc(Nc3ccc(C)cc3)nc(N3CCN(CCNc4ccnc5cc(Cl)ccc45)CC3)n2)CC1`, in the series on Plasmodium falciparum, the IC50 is 0.019 µg/mL (≈ 0.0324 µM). The selectivity ratio in series [1] was 41.
The corresponding values for `Clc1ccc2c(NCCN3CCN(c4nc(Nc5ccccc5)nc(Nc5ccccc5)n4)CC3)ccnc2c1` are 0.0756 µg/mL (≈ 0.137 µM) and 27.8.
In the series on Plasmodium falciparum, `Clc1ccc2c(NCCN3CCN(c4nc(N5CCCCC5)nc(N5CCCCC5)n4)CC3)ccnc2c1` showed an IC50 of 0.0444 µg/mL (≈ 0.0828 µM). For the same molecule, in series [1], the selectivity ratio was 53.2.
In the series on Plasmodium falciparum, `O=CN1CCN(c2nc(N3CCOCC3)nc(N3CCN(CCNc4ccnc5cc(Cl)ccc45)CC3)n2)CC1` returned an IC50 of 0.0105 µg/mL (≈ 0.0185 µM). Moreover, the selectivity ratio in series [1] turned out to be 4110.
Take `CCN(CC)CCCC(C)Nc1ccnc2cc(Cl)ccc12` (stereo unspecified) [CHLOROQUINE]: the Activity in the series with Plasmodium yoelii [2] is listed as 99.9%; in the series with Plasmodium yoelii [3], 94.26%.

The IC50 is the concentration needed to halve the response being measured.
